IC50, Activity and half-life data for 15 molecules are collected here from ChEMBL document CHEMBL4261493, “Development of novel β-carboline-based hydroxamate derivatives as HDAC inhibitors with DNA damage and apoptosis inducing abilities” (Medchemcomm, 2017).

The target of series [1] is Histone deacetylase. Briefly: Inhibition of HDAC in human HeLa nuclear extract using Boc-Lys(acetyl)-AMC as substrate measured after 60 mins by fluorescence assay. The class given is protein assay.
For series [2], the system named is HCT-116. Briefly: Antiproliferative activity against human HCT116 cells after 48 hrs by MTT assay. The class given is functional, cell-based. The conditions noted are these: HCT-116, 48 h.
The subject of series [3] is HepG2. Briefly: Antiproliferative activity against human HepG2 cells after 48 hrs by MTT assay. The class given is functional, cell-based. The settings on record: HepG2, 48 h.
The test system of series [4] is SMMC-7721. Description: Antiproliferative activity against human SMMC7721 cells after 48 hrs by MTT assay. The settings on record: SMMC-7721, 48 h. The class given is functional, cell-based.
Series [5] relates to LoVo. Description: Antiproliferative activity against human LoVo cells after 48 hrs by MTT assay. The class given is functional, cell-based. Background: Tetrazolium dyes change colour on reduction, which living cells bring about.
For series [6], the system named is Calf thymus DNA. Briefly: Binding affinity to calf thymus DNA assessed as maximum absorption wavelength by UV-Vis spectroscopic titration method. The settings on record: Bos taurus. The class given is nucleic-acid assay.
Series [7] has as its system Calf thymus DNA. Briefly: Binding affinity to calf thymus DNA assessed as decrease in maximum absorption wavelength by UV-Vis spectroscopic titration method. The class given is nucleic-acid assay. The conditions noted are these: Bos taurus.
The subject of series [8] is HepG2. Briefly: Induction of apoptosis in human HepG2 cells at 5 uM after 48 hrs by Annexin-V FITC/propidium iodide staining based flow cytometry relative to control. The class given is functional. A digest of the protocol:
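HepG2 cells treated for 48 h with vehicle, compound at 1.0, 2.0 or 4.0 μM, or SAHA at 5.0 μM. Cells stained with FITC-annexin V/PI and analysed by flow cytometry. Percentage of apoptotic cells reported as mean ± SD of three independent experiments; significance tested versus control.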
On the technique in general: Flow cytometry measures light scatter and fluorescence of single cells or particles in a stream.

For series [9], the system named is HepG2. Description: Induction of apoptosis in human HepG2 cells assessed as increase in cleaved caspase3 expression at 5 uM after 48 hrs by Western blot analysis. The class given is functional, cell-based. A digest of the protocol:
(§1)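 Sub-confluent HepG2 cells incubated with or without compound (1.0–4.0 μM) or SAHA (5.0 μM) for 48 h. Lysates immunoblotted for Bax, Bcl-2, cleaved caspase-3 and PARP, with β-actin as internal control. Densitometric scanning gave levels relative to β-actin, as mean ± SD of three separate experiments.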
A general note: Immunoblotting shows a protein as a band on a membrane.

The subject of series [10] is HepG2. Description: Induction of apoptosis in human HepG2 cells assessed as increase in cleaved PARP expression at 5 uM after 48 hrs by Western blot analysis. The class given is functional, cell-based. A digest of the protocol:
as §1

A short description of series [11]: Half life in rat liver microsomes at 5 uM in presence of NADPH by LC-MS analysis.

The IC50 is the concentration at which inhibition is half-maximal. What is called pIC50 is the IC50 on a negative log10 scale, so that one unit is a factor of ten. Read a high pIC50 as a small IC50. The half-life is how long it takes for the measured level to halve.

pIC50: −log10 of the molar value. The source made the active and inactive calls. No cut-off for these calls is given here.

In series [1], `CCCCN(Cc1ccc(C(=O)NO)cc1)C(=O)c1cc2c([nH]c3ccccc32)c(C)n1` yielded an IC50 of 0.93 µM. In addition, the pIC50 in [2] is less than 4.90; in series [3], 4.93; in [4] it was less than 4.90; in series [5], less than 4.90.

For the molecule `Cc1nc(C(=O)N(C)Cc2ccc(C(=O)NO)cc2)cc2c1[nH]c1ccccc12`, the concentration for half-maximal inhibition (IC50) in series [1] came out at 3.06 µM. Besides, the pIC50 in [2], in [3], in series [4] and in [5] was less than 4.90 throughout.

Molecule `CCCN(Cc1ccc(C(=O)NO)cc1)C(=O)c1cc2c([nH]c3ccccc32)c(C)n1` gave an IC50 in series [1] of 0.85 µM. Further, the pIC50 was 4.98 in series [2], 5.01 in series [3], 4.94 in series [4] and less than 4.90 in [5].

In series [1], `CCCCN(Cc1ccc(C(=O)NO)cc1)C(=O)c1cc2c([nH]c3ccccc32)c(-c2ccc(OC)cc2)n1` showed an IC50 of 0.34 µM. Also, the pIC50 was 5.52 in [2], 5.47 in series [3], 5.28 in series [4] and 5.32 in series [5].

For `CCN(Cc1ccc(C(=O)NO)cc1)C(=O)c1cc2c([nH]c3ccccc32)c(C)n1`, in series [1], the IC50 stood at 1.75 µM. Also, the pIC50 in [2], in series [3], in [4] and in series [5] was less than 4.90 each time.

For `CCCCN(Cc1ccc(C(=O)NO)cc1)C(=O)c1cc2c(cn1)[nH]c1ccccc12`, in series [1], the IC50 is 2.69 µM. In addition, the pIC50 in series [2], in series [3] and in series [4] was less than 4.90 in each case.

The molecule `CCCCN(Cc1ccc(C(=O)NO)cc1)C(=O)c1cc2c([nH]c3ccccc32)c(-c2cccc(OC)c2)n1` gave an IC50 in [1] of 0.37 µM. Moreover, the pIC50 was 5.36 in series [2], 5.29 in series [3], 5.24 in series [4] and 5.12 in series [5].

The molecule `CCCN(Cc1ccc(C(=O)NO)cc1)C(=O)c1cc2c([nH]c3ccccc32)c(-c2cccc(OC)c2)n1` had an IC50 in series [1] of 0.23 µM. Moreover, the pIC50 is 5.53 in series [2], 5.44 in series [3], 5.39 in series [4] and 5.27 in series [5].

With `COc1ccc2c(c1)[nH]c1c(C)nccc12` [HARMINE], the IC50 in series [1] was more than 10 µM. Besides, the Activity in series [6] turned out to be 320 nm.

`CCN(Cc1ccc(C(=O)NO)cc1)C(=O)c1cc2c([nH]c3ccccc32)c(-c2ccc(OC)cc2)n1`: in [1], the IC50 was found to be 0.83 µM. In addition, the pIC50 is 5.22 in series [2], 5.08 in series [3], 4.99 in [4] and 5.03 in series [5].

With `O=C(CCCCCCC(=O)Nc1ccccc1)NO` [VORINOSTAT], in series [7], the result was inactive. Moreover, in series [8], the Activity is given as 34.5%. The result in [9] and in series [10] was Active. In addition, in series [11], the half-life at 5 µM stood at 44 min.

With `CCCN(Cc1ccc(C(=O)NO)cc1)C(=O)c1cc2c(cn1)[nH]c1ccccc12`, the IC50 in series [1] turned out to be 2.82 µM. Moreover, the pIC50 in series [2], in series [3] and in series [4] was less than 4.90 in each case.

In turn, `CN(Cc1ccc(C(=O)NO)cc1)C(=O)c1cc2c(cn1)[nH]c1ccccc12` yielded an IC50 in [1] of 5.63 µM. Moreover, the pIC50 in series [2], in series [3] and in series [4] was less than 4.90 in each case.

Molecule `COc1ccc(-c2nc(C(=O)N(C)Cc3ccc(C(=O)NO)cc3)cc3c2[nH]c2ccccc23)cc1` came in with a concentration for half-maximal inhibition (IC50) in series [1] of 0.96 µM. Also, the pIC50 in series [2] is 5.01; in series [3], 4.98; in series [4] it was less than 4.90; in [5] it was less than 4.90.

Consider `CCN(Cc1ccc(C(=O)NO)cc1)C(=O)c1cc2c(cn1)[nH]c1ccccc12`, for which the IC50 in [1] came to 4.78 µM. For the same molecule, the pIC50 in series [2], in series [3] and in series [4] was less than 4.90 throughout.
